{"source": "ChEMBL document CHEMBL4350961", "about": "“Discovery of Pyrrolo[3,2- d]pyrimidin-4-one Derivatives as a New Class of Potent and Cell-Active Inhibitors of P300/CBP-Associated Factor Bromodomain” (J Med Chem, 2019)", "key": {"[1]": {"system": "RAC-beta serine/threonine-protein kinase (Homo sapiens), P31751 [S474D]", "experiment": "Inhibition of recombinant full-length human PKBbeta S474D mutant (120 to end residues) at 10 uM using GRPRTSSFAEGKK as substrate measured after 40 mins in presence of [gamma33P]ATP by scintillation counting method"}, "[2]": {"system": "Hepatocyte growth factor receptor (Homo sapiens), P08581 [D1228H]", "sequence (P08581 whole entry D1228H)": "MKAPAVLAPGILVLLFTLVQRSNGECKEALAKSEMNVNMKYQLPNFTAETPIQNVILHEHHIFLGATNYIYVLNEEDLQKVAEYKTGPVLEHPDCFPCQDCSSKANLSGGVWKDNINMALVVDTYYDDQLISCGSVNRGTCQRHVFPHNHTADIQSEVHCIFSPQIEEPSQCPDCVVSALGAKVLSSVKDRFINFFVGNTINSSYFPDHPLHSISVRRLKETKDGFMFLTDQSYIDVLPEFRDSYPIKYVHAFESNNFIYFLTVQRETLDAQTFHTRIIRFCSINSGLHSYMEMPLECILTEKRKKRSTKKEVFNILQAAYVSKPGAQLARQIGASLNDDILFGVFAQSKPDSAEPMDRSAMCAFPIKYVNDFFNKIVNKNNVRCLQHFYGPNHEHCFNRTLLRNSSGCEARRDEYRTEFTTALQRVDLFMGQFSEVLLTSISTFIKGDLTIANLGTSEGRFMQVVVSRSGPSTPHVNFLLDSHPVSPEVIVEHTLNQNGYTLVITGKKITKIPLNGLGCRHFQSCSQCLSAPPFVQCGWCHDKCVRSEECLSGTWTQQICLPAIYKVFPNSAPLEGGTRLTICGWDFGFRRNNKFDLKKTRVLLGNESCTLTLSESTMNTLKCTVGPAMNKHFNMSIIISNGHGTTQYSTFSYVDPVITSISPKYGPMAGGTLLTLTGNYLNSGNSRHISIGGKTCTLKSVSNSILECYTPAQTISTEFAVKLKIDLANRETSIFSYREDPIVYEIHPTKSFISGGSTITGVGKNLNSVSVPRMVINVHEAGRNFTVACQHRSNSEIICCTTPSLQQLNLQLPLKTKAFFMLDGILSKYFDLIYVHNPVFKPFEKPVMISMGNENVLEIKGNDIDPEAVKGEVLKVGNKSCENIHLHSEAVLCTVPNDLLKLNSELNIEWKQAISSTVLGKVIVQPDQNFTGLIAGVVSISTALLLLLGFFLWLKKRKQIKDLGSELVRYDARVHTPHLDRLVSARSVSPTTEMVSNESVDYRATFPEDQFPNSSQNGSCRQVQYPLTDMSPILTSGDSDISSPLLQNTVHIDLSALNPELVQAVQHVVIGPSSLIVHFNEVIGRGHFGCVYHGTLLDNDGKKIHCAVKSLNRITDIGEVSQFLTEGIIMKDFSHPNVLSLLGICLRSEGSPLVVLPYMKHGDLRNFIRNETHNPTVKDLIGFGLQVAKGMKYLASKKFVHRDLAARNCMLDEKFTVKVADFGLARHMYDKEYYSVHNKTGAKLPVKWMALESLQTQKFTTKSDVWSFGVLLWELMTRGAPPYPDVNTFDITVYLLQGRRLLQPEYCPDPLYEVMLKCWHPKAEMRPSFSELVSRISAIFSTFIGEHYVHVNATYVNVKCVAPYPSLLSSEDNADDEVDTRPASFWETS", "experiment": "Inhibition of recombinant human MET A1209G/V1290L/D1246H mutant (974 to end residues) at 10 uM using KKKGQEEEYVFIE as substrate measured after 40 mins in presence of [gamma33P]ATP by scintillation counting method"}, "[3]": {"biological_target": "Serine/threonine-protein kinase VRK1 (Homo sapiens) (UniProt Q99986)", "experiment": "Inhibition of human VRK1 at 10 uM by radiometric method"}, "[4]": {"biological_target": "Bromodomain-containing protein 7 (Homo sapiens) (UniProt Q9NPI1)", "sequence (Q9NPI1 whole entry, the tested form may be a part)": "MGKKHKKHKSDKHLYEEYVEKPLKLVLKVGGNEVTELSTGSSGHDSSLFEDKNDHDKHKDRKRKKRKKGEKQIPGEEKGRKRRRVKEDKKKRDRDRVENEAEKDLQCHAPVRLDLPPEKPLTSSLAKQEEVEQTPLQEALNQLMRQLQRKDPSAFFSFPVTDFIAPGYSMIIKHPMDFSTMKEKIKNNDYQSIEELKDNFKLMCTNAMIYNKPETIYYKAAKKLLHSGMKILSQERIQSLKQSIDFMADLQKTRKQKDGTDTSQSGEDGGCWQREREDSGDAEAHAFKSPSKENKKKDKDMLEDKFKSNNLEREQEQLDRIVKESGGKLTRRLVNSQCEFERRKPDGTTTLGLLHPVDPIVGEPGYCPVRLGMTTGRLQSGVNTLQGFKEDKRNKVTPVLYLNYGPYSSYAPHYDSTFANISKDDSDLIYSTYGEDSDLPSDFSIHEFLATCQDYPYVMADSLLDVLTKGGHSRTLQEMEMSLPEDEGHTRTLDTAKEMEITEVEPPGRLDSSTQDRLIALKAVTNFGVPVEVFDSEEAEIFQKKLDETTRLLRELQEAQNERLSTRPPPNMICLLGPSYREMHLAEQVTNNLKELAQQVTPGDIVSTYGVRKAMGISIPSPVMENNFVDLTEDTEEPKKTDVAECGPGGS", "experiment": "Binding affinity to human partial length BRD7 (L125 to R254 residues) expressed in mammalian expression system at 1 uM by BROMOscan assay", "method_in_brief": "(§1)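 BROMOscan bromodomain cross-screen run by an outside service, compound at 1 µM against 32 recombinant bromodomains. Binding given as percent of control.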"}, "[5]": {"biological_target": "Serine/threonine-protein kinase PLK1 (Homo sapiens) (UniProt P53350)", "experiment": "Inhibition of recombinant full-length human Plk1 at 10 uM using casein as substrate measured after 40 mins in presence of [gamma33P]ATP by scintillation counting method"}, "[6]": {"biological_target": "Receptor tyrosine-protein kinase erbB-4 (Homo sapiens) (UniProt Q15303)", "experiment": "Inhibition of recombinant human ErbB4 (706 to 991 residues) at 10 uM using poly (Glu, Tyr) 4:1 as substrate measured after 40 mins in presence of [gamma33P]ATP by scintillation counting method"}, "[7]": {"biological_target": "Bone morphogenetic protein receptor type-2 (Homo sapiens) (UniProt Q13873)", "experiment": "Inhibition of recombinant human BMPR2 (172 to 734 residues) at 10 uM using myelin basic protein as substrate measured after 120 mins in presence of [gamma33P]ATP by scintillation counting method"}, "[8]": {"biological_target": "Ephrin type-A receptor 4 (Homo sapiens) (UniProt P54764)", "sequence (P54764 whole entry, the tested form may be a part)": "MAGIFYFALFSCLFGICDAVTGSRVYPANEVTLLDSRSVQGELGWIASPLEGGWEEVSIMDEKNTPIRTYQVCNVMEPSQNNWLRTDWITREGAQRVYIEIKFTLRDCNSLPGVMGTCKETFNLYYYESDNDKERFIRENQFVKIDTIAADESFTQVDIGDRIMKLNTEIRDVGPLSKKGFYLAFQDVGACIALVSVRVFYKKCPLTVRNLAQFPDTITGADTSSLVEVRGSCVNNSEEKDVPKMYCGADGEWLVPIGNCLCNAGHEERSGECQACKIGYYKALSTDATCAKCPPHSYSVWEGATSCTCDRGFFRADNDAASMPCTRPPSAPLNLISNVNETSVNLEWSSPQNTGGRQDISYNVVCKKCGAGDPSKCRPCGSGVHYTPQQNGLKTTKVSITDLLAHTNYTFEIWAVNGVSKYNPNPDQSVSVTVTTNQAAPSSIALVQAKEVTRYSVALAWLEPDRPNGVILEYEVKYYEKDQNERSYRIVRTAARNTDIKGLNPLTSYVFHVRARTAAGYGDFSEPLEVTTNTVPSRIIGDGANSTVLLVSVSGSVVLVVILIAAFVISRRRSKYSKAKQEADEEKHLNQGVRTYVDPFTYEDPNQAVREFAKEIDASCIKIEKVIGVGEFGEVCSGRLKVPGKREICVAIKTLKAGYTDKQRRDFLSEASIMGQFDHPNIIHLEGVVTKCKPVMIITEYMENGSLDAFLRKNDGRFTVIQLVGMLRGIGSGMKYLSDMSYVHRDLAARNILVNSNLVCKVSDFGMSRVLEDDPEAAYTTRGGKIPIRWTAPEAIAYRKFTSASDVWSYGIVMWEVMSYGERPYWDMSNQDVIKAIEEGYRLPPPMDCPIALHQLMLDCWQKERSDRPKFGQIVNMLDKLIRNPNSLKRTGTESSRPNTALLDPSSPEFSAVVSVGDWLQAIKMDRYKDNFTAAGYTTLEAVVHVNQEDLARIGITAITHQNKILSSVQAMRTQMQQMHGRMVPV", "experiment": "Inhibition of recombinant human EphA4 (601 to 892 residues) at 10 uM using poly(Glu, Tyr) 4:1 as substrate measured after 40 mins in presence of [gamma33P]ATP by scintillation counting method"}, "[9]": {"biological_target": "Casein kinase I isoform epsilon (Homo sapiens) (UniProt P49674)", "experiment": "Inhibition of human CK1epsilon at 10 uM using KRRRALS(p)VASLPGL as substrate measured after 120 mins in presence of [gamma33P]ATP by scintillation counting method", "method_in_brief": "(§2)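 Kinase panel of 422 kinases screened by Eurofins KinaseProfiler at a single test-compound concentration of 10 µM.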"}, "[10]": {"biological_target": "Bromodomain-containing protein 4 (Homo sapiens) (UniProt O60885)", "experiment": "Binding affinity to human N-terminal His-tagged BRD4 bromodomain1 assessed as change in melting temperature at 10 uM by SYPRO orange dye-based fluorescence assay", "method_in_brief": "(§3)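 Thermal shift with His-tagged human bromodomain at 2 μM final in 10 mM HEPES pH 7.5, 500 mM NaCl. Compound at 10 μM final with 0.1% DMSO; SYPRO Orange at 1:1000. Equilibrated 3 min at 25 °C, then heated from 25 to 95 °C at 1 °C/min. Melting temperature shift taken from fluorescence; at least duplicate.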"}, "[11]": {"biological_target": "Histone acetyltransferase KAT2A (Homo sapiens, UniProt Q92830)", "experiment": "Binding affinity to human partial length GCN5L2 (E726 to K837 residues) expressed in bacterial expression system at 1 uM by BROMOscan assay", "method_in_brief": "as §1"}, "[12]": {"biological_target": "Proto-oncogene tyrosine-protein kinase receptor Ret (Homo sapiens) (UniProt P07949)", "sequence (P07949 whole entry)": "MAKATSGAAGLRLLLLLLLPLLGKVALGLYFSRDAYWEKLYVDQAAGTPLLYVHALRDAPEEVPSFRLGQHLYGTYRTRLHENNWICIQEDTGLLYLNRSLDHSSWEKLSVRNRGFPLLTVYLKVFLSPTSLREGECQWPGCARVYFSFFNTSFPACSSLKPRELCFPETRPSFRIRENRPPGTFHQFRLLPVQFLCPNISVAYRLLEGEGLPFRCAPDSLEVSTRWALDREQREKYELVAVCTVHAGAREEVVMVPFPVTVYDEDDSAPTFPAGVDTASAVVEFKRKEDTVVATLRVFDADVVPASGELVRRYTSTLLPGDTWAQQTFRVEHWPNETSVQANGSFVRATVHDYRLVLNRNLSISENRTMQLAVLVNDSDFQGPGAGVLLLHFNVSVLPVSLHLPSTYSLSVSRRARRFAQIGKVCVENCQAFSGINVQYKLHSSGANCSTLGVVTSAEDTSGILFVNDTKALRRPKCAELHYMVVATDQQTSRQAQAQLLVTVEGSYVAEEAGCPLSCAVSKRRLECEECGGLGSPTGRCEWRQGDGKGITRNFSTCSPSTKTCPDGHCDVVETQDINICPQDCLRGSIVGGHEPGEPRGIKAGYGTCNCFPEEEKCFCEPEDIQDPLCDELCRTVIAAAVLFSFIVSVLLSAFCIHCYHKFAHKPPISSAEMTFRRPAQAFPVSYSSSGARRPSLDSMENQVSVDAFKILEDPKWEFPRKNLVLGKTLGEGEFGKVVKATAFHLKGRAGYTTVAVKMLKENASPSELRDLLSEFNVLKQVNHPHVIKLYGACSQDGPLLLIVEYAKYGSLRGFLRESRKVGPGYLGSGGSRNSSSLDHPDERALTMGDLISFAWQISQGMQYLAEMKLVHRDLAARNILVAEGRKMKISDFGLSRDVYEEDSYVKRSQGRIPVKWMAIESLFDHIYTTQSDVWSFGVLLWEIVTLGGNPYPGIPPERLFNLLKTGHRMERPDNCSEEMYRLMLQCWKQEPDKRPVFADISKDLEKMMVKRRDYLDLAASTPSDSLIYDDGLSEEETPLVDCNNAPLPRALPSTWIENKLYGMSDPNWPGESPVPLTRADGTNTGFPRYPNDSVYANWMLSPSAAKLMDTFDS", "experiment": "Inhibition of human Ret (658 to end residues) using KKKSPGEYVNIEFG as substrate measured after 40 mins in presence of [gamma33P]ATP by scintillation counting method", "method_in_brief": "as §2"}, "[13]": {"biological_target": "Dual specificity tyrosine-phosphorylation-regulated kinase 1B (Homo sapiens) (UniProt Q9Y463)", "experiment": "Inhibition of recombinant full-length human DYRK1B at 10 uM using RRRFRPASPLRGPPK as substrate measured after 40 mins in presence of [gamma33P]ATP by scintillation counting method"}, "[14]": {"system": "Epidermal growth factor receptor (Homo sapiens), P00533 [T790M]", "experiment": "Inhibition of recombinant human EGFR T790M mutant (696 to end residues) at 10 uM using GGMEDIYFEFMGGKKK as substrate measured after 40 mins in presence of [gamma33P]ATP by scintillation counting method"}, "[15]": {"biological_target": "Serine/threonine-protein kinase N2 (Homo sapiens) (UniProt Q16513)", "experiment": "Inhibition of human PRK2 (501 to end residues) using AKRRRLSSLRA as substrate measured after 40 mins in presence of [gamma33P]ATP by scintillation counting method", "method_in_brief": "as §2"}, "[16]": {"biological_target": "Mitogen-activated protein kinase kinase kinase kinase 2 (Homo sapiens) (UniProt Q12851)", "sequence (Q12851 whole entry)": "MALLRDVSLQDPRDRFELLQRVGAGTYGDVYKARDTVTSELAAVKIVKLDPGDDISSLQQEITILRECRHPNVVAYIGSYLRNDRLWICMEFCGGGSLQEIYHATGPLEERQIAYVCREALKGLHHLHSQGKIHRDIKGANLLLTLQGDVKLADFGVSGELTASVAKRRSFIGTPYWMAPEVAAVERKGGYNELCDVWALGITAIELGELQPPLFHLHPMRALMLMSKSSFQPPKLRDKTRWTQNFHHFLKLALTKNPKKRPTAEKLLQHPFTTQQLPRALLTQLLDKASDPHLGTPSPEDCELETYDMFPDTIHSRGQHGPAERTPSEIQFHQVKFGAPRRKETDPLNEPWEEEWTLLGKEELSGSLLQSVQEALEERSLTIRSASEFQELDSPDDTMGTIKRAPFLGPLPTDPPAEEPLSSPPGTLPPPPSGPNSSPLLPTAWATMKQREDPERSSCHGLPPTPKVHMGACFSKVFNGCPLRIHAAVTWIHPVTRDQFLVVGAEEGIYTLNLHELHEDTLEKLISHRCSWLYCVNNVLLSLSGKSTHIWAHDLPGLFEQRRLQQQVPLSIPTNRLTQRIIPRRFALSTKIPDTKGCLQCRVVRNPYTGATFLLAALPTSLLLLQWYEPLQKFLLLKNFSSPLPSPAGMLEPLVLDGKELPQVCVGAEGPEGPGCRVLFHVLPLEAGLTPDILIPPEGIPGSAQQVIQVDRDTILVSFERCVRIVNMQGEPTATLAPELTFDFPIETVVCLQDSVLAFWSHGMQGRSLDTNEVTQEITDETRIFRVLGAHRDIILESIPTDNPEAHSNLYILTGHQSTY", "experiment": "Inhibition of recombinant human GCK at 10 uM using myelin basic protein as substrate measured after 40 mins in presence of [gamma33P]ATP by scintillation counting method"}, "[17]": {"experiment": "Tmax in Sprague-Dawley rat at 10 mg/kg, po administered via gavage by LC-MS/MS analysis", "format": "ADME, organism-based", "details": "in vivo"}, "[18]": {"system": "Tyrosine-protein kinase Blk (Homo sapiens), P51451 [UNDEFINED MUTATION]", "experiment": "Inhibition of full-length recombinant human BLK M287V mutant at 10 uM using poly(Glu, Tyr) 4:1 as substrate measured after 40 mins in presence of [gamma33P]ATP by scintillation counting method", "method_in_brief": "as §2"}, "Mus musculus": {"species_on_record": "Mus musculus", "experiment": "Inhibition of full-length recombinant mouse BLK V421E mutant at 10 uM using poly(Glu, Tyr) 4:1 as substrate measured after 40 mins in presence of [gamma33P]ATP by scintillation counting method", "method_in_brief": "as §2"}, "[19]": {"biological_target": "Casein kinase I isoform gamma-2 (Homo sapiens) (UniProt P78368)", "experiment": "Inhibition of recombinant human CK1gamma2 (18 to end residues) at 10 uM using KRRRALS(p)VASLPGL as substrate measured after 40 mins in presence of [gamma33P]ATP by scintillation counting method"}, "[20]": {"biological_target": "Dual specificity mitogen-activated protein kinase kinase 6 (Homo sapiens) (UniProt P52564)", "experiment": "Inhibition of recombinant human MKK6 (4 to end residues) at 10 uM using unactive SAPK2a as substrate measured after 40 mins in presence of [gamma33P]ATP by scintillation counting method"}, "[21]": {"biological_target": "Histone acetyltransferase p300 (Homo sapiens) (UniProt Q09472)", "experiment": "Binding affinity to human N-terminal His-tagged EP300 assessed as change in melting temperature at 10 uM by SYPRO orange dye-based fluorescence assay", "method_in_brief": "as §3"}, "[22]": {"biological_target": "LIM domain kinase 1 (Homo sapiens) (UniProt P53667)", "experiment": "Inhibition of recombinant human LIMK1 (285 to 638 residues) at 10 uM using cofilin as substrate measured after 40 mins in presence of [gamma33P]ATP by scintillation counting method"}}, "note": "Calls of active or inactive are those of the source. No cut-off for these calls is given here."}
{"smiles": "CN1C[C@H](Nc2nc3cc[nH]c3c(=O)n2C)C[C@H](c2ccc3c(c2)OCCO3)C1", "values": [{"measurement": "inhibition", "setting": "[1]", "result": "inactive"}, {"measurement": "inhibition", "setting": "[2]", "result": "inactive"}, {"measurement": "inhibition", "setting": "[3]", "result": "inactive"}, {"measurement": "Activity", "setting": "[4]", "result": "inactive"}, {"measurement": "inhibition", "setting": "[5]", "result": "inactive"}, {"measurement": "inhibition", "setting": "[6]", "result": "inactive"}, {"measurement": "inhibition", "setting": "[7]", "result": "inactive"}, {"measurement": "inhibition", "setting": "[8]", "result": "inactive"}, {"measurement": "inhibition", "setting": "[9]", "result": "inactive"}, {"measurement": "ΔTm", "setting": "[10]", "result": 0.1, "unit": "°C"}, {"measurement": "Activity", "setting": "[11]", "result": "Active"}, {"measurement": "inhibition", "setting": "[12]", "result": "inactive"}, {"measurement": "inhibition", "setting": "[13]", "result": "inactive"}, {"measurement": "inhibition", "setting": "[14]", "result": "inactive"}, {"measurement": "inhibition", "setting": "[15]", "result": "inactive"}, {"measurement": "inhibition", "setting": "[16]", "result": "inactive"}, {"measurement": "Tmax", "setting": "[17]", "result": 40.2, "unit": "min"}, {"measurement": "inhibition", "setting": "[18]", "result": "inactive"}, {"measurement": "inhibition", "setting": "Mus musculus", "result": "inactive"}, {"measurement": "inhibition", "setting": "[19]", "result": "inactive"}, {"measurement": "inhibition", "setting": "[20]", "result": "inactive"}, {"measurement": "ΔTm", "setting": "[21]", "result": 0.1, "unit": "°C"}, {"measurement": "inhibition", "setting": "[22]", "result": "inactive"}]}
